Compound activity: PubChem BioAssay, Broad Institute
Most compounds without a hit are left out; they make up all but 2.3% or so of the library.
PGC1a acetyl inh: PGC1a acetylation modulation, inhibitor mode; 0.17% of 350,000 active; AID 651687; inhibition, % at 15.6 µM; U2OS PGC1a acetylation, AlphaScreen anti-acetyl-lysine; with virally co-expressed GCN5 acetyltransferase;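 active = every replicate shows inhibition of at least 40%; inconclusive = mean inhibition at least 40% but some replicate below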;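 note: 0% = neutral control wells and 100% = positive control wells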
HIV Env fusion: HIV envelope-mediated fusion inhibition; HeLa-JRFL Env/CEM21 cell fusion, luciferase; inhibition, % at 12.3 µM; 1.1% of 360,000 active;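 active = mean replicate inhibition score of at least 50 and every replicate individually at or above 50; inconclusive = only one of the two criteria met; inactive = mean below 50 and not all replicates reaching 50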;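 note: 0% = plate neutral controls and 100% = maraviroc near 300 nM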
FN deposition inh: fibronectin deposition inhibition; AH1F fibroblasts, Alexa488-fibronectin deposition fluorescence, overnight; inhibition, % at 12.6 µM; 0.086% of 350,000 active;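 active = mean inhibition across replicates of 30% or more, regardless of how many single replicates reach that level; inconclusive = mean under 30% yet at least half of replicates reach 30%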;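 note: positive control wells lacked labelled fibronectin entirely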
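Material: AH1F fibroblast monolayer depositing Alexa488-labelled fibronectin into matrix | Input: 10000 AH1F cells/well | Medium: DMEM plus 2% serum, read in PBS | Reagent: Alexa488-fibronectin, 24 nM final in well | Compound dosing: One dose per compound, pinned | Schedule: 1 h adhesion, overnight exposure | Measured by: Fluorescence at 485 nm excitation, 525 nm emission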
F508del corr: CFTR F508del correction in bronchial cells | 0.36% of 350,000 active | activity (quench increase), % at 7.58 µM | CFBE cells, YFP halide quenching; stimulated with forskolin plus potentiator P3; % fluorescence drop versus neutral controls;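 active = mean added fluorescence quench of at least 8% versus neutral control, with both replicates also reaching 8%; inconclusive = only one of the mean or replicate conditions met; inactive = mean below 8% and not both replicates reaching 8%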;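 note: cells transiently co-express mutant CFTR-F508del with the halide-sensitive YFP; corrector assay measuring rescue of mutant channel to the surface after 24 h compound exposure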
EWS-Fli inh: inhibitors of EWS/Fli oncoprotein transcriptional activity. AID 651661. 0.67% of 350,000 active. A673 NR0B1-luciferase reporter, viability-normalised. inhibition, % at 12.6 µM;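 active = mean inhibition of at least 50% after viability correction, with every replicate also passing that limit; inconclusive = mean reaches 50% but only one of two replicates passes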;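 note: firefly luciferase signal divided by Alamar Blue viability fluorescence both relative to DMSO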
PAX8 reporter: PAX8 transcriptional activity inhibition. RMG-I TPO-luciferase reporter, SteadyGlo, 24 h. inhibition, % at 12.6 µM. 1.2% of 360,000 active. AID 652154;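 active = mean replicate inhibition at least 60% with every replicate also reaching 60%; inconclusive = only one of the two criteria is met; inactive = mean below 60% and not all replicates reaching 60%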;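 note: luciferase light reporting Pax8 driven TPO promoter activity; plate controls were median of neutral control wells for no effect and mitoxantrone controls for full effect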
* = called active by the depositor; ? = inconclusive; · = no result shown; ! = not active in a repeat; [ ] = another dose, or the depositor's remark.

SMILES	PGC1a acetyl inh	HIV Env fusion	FN deposition inh	F508del corr	EWS-Fli inh	PAX8 reporter
C[C@@H]1CCCCO[C@@H](CN(C)Cc2ccc3c(c2)OCO3)[C@@H](C)CN([C@@H](C)CO)C(=O)c2cc(NS(=O)(=O)c3ccc(Cl)cc3)ccc2O1	1	-44[16.7 µM]	-4	1	69*!	51
CCOC(=O)CCC(=O)O[C@H]1[C@H](O[C@@H]2[C@@H](C)[C@H](O[C@H]3C[C@@](C)(OC)[C@@H](O)[C@H](C)O3)[C@@H](C)C(=O)O[C@H](CC)[C@@](C)(O)[C@H](O)[C@@H](C)C(=O)[C@H](C)C[C@@]2(C)O)O[C@H](C)C[C@@H]1N(C)C	-10	-9	5	0	-10	13
C[C@@H]1CN([C@@H](C)CO)S(=O)(=O)c2ccc(-c3ccccc3)cc2O[C@H]1CN(C)S(C)(=O)=O	1	57*[16.7 µM]	5	-2	-3	·
CN1C(=O)c2cc(NC(=O)c3ccc(F)c(F)c3)ccc2OC[C@H]2O[C@@H](CC(=O)N[C@@H]3CCN(Cc4ccccc4)C3)CC[C@@H]21	·	9[16.7 µM]	-7	·	2	21
C[C@H]1CN([C@@H](C)CO)S(=O)(=O)c2ccc(C#CC3CC3)cc2O[C@H]1CN(C)C(=O)Nc1cc(F)ccc1F	-10	-10[16.7 µM]	·	1	-3	·
COc1ccc(CCC(=O)N2CCN(S(=O)(=O)c3ccc(OC(F)(F)F)cc3)CC2)cc1	·	42	-2	16*	2	-9
c1ccc(COc2ccc(OCCN3CCCCC3)cc2)cc1	·	·	2	3	-37	99*
CCOc1ccc(C(=O)C2CCN(CC(=O)Nc3ccccc3N3CCOCC3)CC2)cc1	-18	70*	·	·	·	·
C[C@@H]1CN([C@@H](C)CO)C(=O)c2cc(NC(=O)Nc3ccc(F)cc3)ccc2O[C@@H](C)CCCCO[C@H]1CN(C)Cc1ccc(Cl)c(Cl)c1	6	48[16.7 µM]	·	-2	4	72*
CCOc1ccc(NC(=O)c2cnccn2)cc1	-4	·	·	·	·	·
COc1ccc(CNC(=O)N(C)C[C@@H]2OCc3ccccc3-c3c(n(C)c4ccccc34)C(=O)N([C@H](C)CO)C[C@H]2C)cc1	5	7[16.7 µM]	-7	4	-26	-85
CC1CCN(C(=O)c2ncn3c2C(=O)N[C@H](C)C3)CC1	·	72*	-5	0	0	5
CCN1CCN(c2c(Cl)cccc2NC(=O)c2ccc([N+](=O)[O-])o2)CC1	·	7	11	0	·	7
COc1ccc2c3c(n(C)c2c1)[C@@H](CO)N(Cc1cccnc1)CC31CCN(C(=O)c2cccnc2)CC1	-4	·	·	-1	-10	·
Cc1cc2nc(-c3ccc[nH]c3=O)n(Cc3ccc(F)cc3)c2cc1C	-12	10	0	0	-17	-15
CCN1/C(=C/c2ccc3cc(C)ccc3[n+]2C)Sc2ccc3sccc3c21	33	61*	-3	1	53*	100*
Oc1c(I)cc(Cl)c2cccnc12	21	5	9	-18	16	79*
COc1cc(/C=C2/CCc3ccccc3C2=O)cc(OC)c1OC	18	30	9	·	·	·
CO[C@@H]1CN(C)C(=O)c2ccc(NC(=O)Nc3cccc(F)c3)cc2OC[C@@H](C)N(C(C)=O)C[C@H]1C	-6	-1[16.7 µM]	-8	-1	-1	·
O=S(=O)(N[C@H]1CC[C@H](CCn2cc(-c3ccccn3)nn2)O[C@@H]1CO)c1cccc(Cl)c1	0	19[16.7 µM]	5	0	0	16
O=C(C1CCCC1)N1CC(=O)N2[C@H](CO)[C@H](c3ccc(C#CCc4ccccc4)cc3)[C@H]2C1	-2	·	-17	-2	-6	·
Cc1ccccc1NNC(=O)C(=O)NNc1ccccc1C	·	-19	5	0	18	14
O=C([C@H]1[C@H](CO)[C@H]2Cn3c(cccc3=O)[C@@H]1N2CC1CCCC1)N1CCOCC1	-1	·	-17	-1	-1	·
Nc1c(C(=O)NCc2ccco2)nnn1Cc1ccccc1	0	-84	30*	·	·	-8
CCCNC(=O)N1[C@H](CO)[C@H](c2ccc(C3=CCCC3)cc2)[C@H]1CNC(C)=O	5	·	-4	2	1	7
SMILES	PGC1a acetyl inh	HIV Env fusion	FN deposition inh	F508del corr	EWS-Fli inh	PAX8 reporter
N#C[C@@H]1[C@H](c2ccc(C#CC3CCCC3)cc2)[C@H](CO)N1C(=O)Nc1ccc(F)cc1	-18	36[16.7 µM]	-9	1	-1	85*
O=C(O)c1cccc(N2C(=O)C=CC2=O)c1	·	6	3	-1	-6	-1
CC(C)CN(C(=O)CN1CCCCCC1)c1c(N)n(CC(C)C)c(=O)[nH]c1=O	2	8	4	2	-10	19
C[C@@H]1CC=CC[C@@H](c2cccc(Cl)c2)NC(=O)[C@H](C)N(C)C(=O)c2ccccc2O1 (mixture of isomers)	·	·	-16	·	·	·
Cc1cc(C)nc(Nc2nc(C(N)Cc3ccc(F)cc3)cs2)n1 (stereo not drawn)	·	-9	-31	0	27	84*
O=C(C1=C(c2ccccc2)C(=O)c2ccccc2C1=O)c1ccccc1	·	155*	28	-2	61*	78*
COc1ccc(-c2cc3ccc(OC)cc3cn2)cc1	·	-70	-13	-1	58*	18
CCC(=O)Nc1cc(SCCO)cc([N+](=O)[O-])c1	0	-13	·	·	·	·
C[C@H]1CN(C)C(=O)c2cc(N)ccc2O[C@H]1CN(C)S(C)(=O)=O	·	·	-5	·	·	·
CC(=O)c1ccc(NC(=O)c2cc(CC(C)C)nc3ccccc23)cc1	17	58*	5	-3	-48	5
C[C@H]1CN([C@@H](C)CO)S(=O)(=O)c2ccc(-c3cccc(C#N)c3)cc2O[C@H]1CN(C)C(=O)c1ccc(F)cc1	-17	-3[16.7 µM]	·	0	6	·
Cc1nn(Cc2c(F)c(F)c(F)c(F)c2F)c(C)c1NC(=O)c1ccc(COc2ccccc2Cl)o1	17	66*	9	·	·	·
COc1ccc(/C=C2\SC(=O)N(CCNC(=O)C3=COCCO3)C2=O)cc1	-3	-68	11	8.0*	34	-132
Cc1noc(C)c1S(=O)(=O)N(C)C[C@@H]1OCCCC[C@H](C)Oc2ccc(NS(=O)(=O)c3ccc(Cl)cc3)cc2C(=O)N([C@@H](C)CO)C[C@H]1C	-6	-25[16.7 µM]	·	1	-2	-12
Nc1nc2cc3c(cc2cc1C(=O)NCCc1c[nH]c2ccccc12)OCO3	·	21	5	1	59*	30
COc1ccc(S(=O)(=O)N2CCCCN3[C@H](C2)[C@@H](c2ccc(C#CC(C)C)cc2)[C@@H]3CO)cc1	-8	·	·	-1	11	91*
